B1: Clone 1: 3xFLAG-tagged human aldolase C aa 1-210, 26 kDa (protein, UniProt P09972 1-210, looked up, fragment)
chain: MPHSYPALSAEQKKELSDIALRIVAPGKGILAADESVGSMAKRLSQIGVENTEENRRLYRQVLFSADDRVKKCIGGVIFFHETLYQKDDNGVPFVRTIQDKGIVVGIKVDKGVVPLAGTDGETTTQGLDGLSERCAQYKKDGADFAKWRCVLKISERTPSALAILENANVLARYASICQQNGIVPIVEPEILPDGDHDLKRCQYVTEKVL
modifications: 3xFLAG tag
B2: Clone 2: 3xFLAG-tagged human aldolase C aa 101-300, 25 kDa (protein, UniProt P09972 101-300, looked up, fragment)
chain: KGIVVGIKVDKGVVPLAGTDGETTTQGLDGLSERCAQYKKDGADFAKWRCVLKISERTPSALAILENANVLARYASICQQNGIVPIVEPEILPDGDHDLKRCQYVTEKVLAAVYKALSDHHVYLEGTLLKPNMVTPGHACPIKYTPEEIAMATVTALRRTVPPAVPGVTFLSGGQSEEEASFNLNAINRCPLPRPWALTF
modifications: 3xFLAG tag
B3: Clone 1A: 3xFLAG-tagged human aldolase C aa 1-100, 15 kDa (protein, UniProt P09972 1-100, looked up, fragment)
chain: MPHSYPALSAEQKKELSDIALRIVAPGKGILAADESVGSMAKRLSQIGVENTEENRRLYRQVLFSADDRVKKCIGGVIFFHETLYQKDDNGVPFVRTIQD
modifications: 3xFLAG tag
B4: full-length: 3xFLAG-tagged human aldolase C aa 1-364, 43 kDa (protein, UniProt P09972 1-364, looked up)
chain: MPHSYPALSAEQKKELSDIALRIVAPGKGILAADESVGSMAKRLSQIGVENTEENRRLYRQVLFSADDRVKKCIGGVIFFHETLYQKDDNGVPFVRTIQDKGIVVGIKVDKGVVPLAGTDGETTTQGLDGLSERCAQYKKDGADFAKWRCVLKISERTPSALAILENANVLARYASICQQNGIVPIVEPEILPDGDHDLKRCQYVTEKVLAAVYKALSDHHVYLEGTLLKPNMVTPGHACPIKYTPEEIAMATVTALRRTVPPAVPGVTFLSGGQSEEEASFNLNAINRCPLPRPWALTFSYGRALQASALNAWRGQRDNAGAATEEFIKRAEVNGLAAQGKYEGSGEDGGAAAQSLYIANHAY
modifications: full-length 3xFLAG tag
B5: Clone 1B: 3xFLAG-tagged human aldolase C aa 101-210, 16 kDa (protein, UniProt P09972 101-210, looked up, fragment)
chain: KGIVVGIKVDKGVVPLAGTDGETTTQGLDGLSERCAQYKKDGADFAKWRCVLKISERTPSALAILENANVLARYASICQQNGIVPIVEPEILPDGDHDLKRCQYVTEKVL
modifications: 3xFLAG tag

These molecules were tested on 9F mAb (assay: Immunoblot of 3xFLAG-tagged aldolase C fragments in Neuro2a lysates with 9F mAb). Conditions: Neuro2a total protein lysates; 15% SDS-PAGE; 9F 1:1000; ECL.
Assay type: binding, mouse
How it was run: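 Neuro2a cells were plated without antibiotics to reach 70–90% confluence, transfected with lipofectamine 2000, given fresh medium at 6h and grown 48h at 37 °C. Lysis was 30 min on ice in 50mM Tris-HCl pH 7.5, 150mM NaCl, 0.1% Triton X-100 and 0.5 mM PMSF, cleared at 16000xg. Blots went onto nitrocellulose, blocked 1h in 5% milk/T-PBS. Primary 1h RT or overnight 4 °C; HRP anti-mouse 1:5000, 45min. α-tubulin loading control.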

recognition of 3xFLAG-tagged aldolase C fragment by 9F mAb | Molecule
recognized | B1
absence of ECL signal | B2
detected | B3
recognized | B4

Molecule | recognition of 3xFLAG-tagged aldolase C fragment by 9F mAb
B5 | detected Clone 1A (15kDa) but not Clone 1B
